Results published in article PMC5356508 (Bioconjugate chemistry, 2016).
“And” between values parts separate entries of the source, which are not always exact repeats. Identical values can stand only once. Like-named read-outs stand apart in the source and are kept apart here. Each block holds one compound with its values, some of them ahead of it.

Assays:
[1] = Hydrolytic release of paclitaxel by compound 4 in buffer; assay type: physicochemical; conditions: 3:1 methanol/PBS buffer pH 7.4; pseudo 1st order kinetics
Summary of the method: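 Test compound stock in methanol was mixed with 1 M PBS pH 7.4 (3:1 methanol:buffer) in a sealed, stirred vial. Aliquots were taken at 0 min and from 30 to 1440 min. Parent and released drug were quantified by C18 reverse-phase HPLC (gradient from 1:1 MeOH:H2O to 100% MeOH, 1 mL/min) against standard curves of both compounds.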

[2] = test system: A2780 human ovarian cancer cell line; assay: Antiproliferative assay; assay type: cell-based
[3] = Generation of paclitaxel in rabbit whole blood; assay type: in vitro ADME; conditions: without BME
[4] = Pharmacokinetics: whole blood paclitaxel levels in tumor burdened mice; assay type: in vivo, B16/F10 tumor burdened C57Bl/6 mice; conditions: 5 μg injected, ELISA, Figure 3A
[5] = Release of paclitaxel in bicarbonate buffer without or with dithiothreitol; assay type: physicochemical
[6] = Accumulation of paclitaxel in solid tumors; assay type: in vivo, B16/F10 tumor-bearing C57BL/6 mice; conditions: C57BL/6, mouse, tumor homogenate, iv, 2.5 mg/kg
[7] = test system: A2780 human ovarian cancer cell line; conditions: cited from earlier work
B16/F10 melanoma = assay: Treatment of tumor-burdened mice; assay type: in vivo, C57BL/6 mice; conditions: treated days 0, 2, 5, 7, after 9 days
Summary of the method: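 B16/F10 melanoma cells were implanted in C57BL/6 mice and grown to tumours of about 500 mm3. Groups of n=4 were injected on days 0, 2, 5 and 7 with native drug (2.5 or 40 mg/kg), nanoparticle formulations (2.5 mg/kg drug equivalent) or PBS control. Tumour volume was measured over time, and the % decrease versus control was taken at day 9.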

half-life of hydrolysis to paclitaxel [1]: 3.2 h
IC50 [2]: 4.5 ± 0.4 nM
SMILES: CC(=O)OC1C(=O)C2(C)C(OC(=O)OCOC(=O)CCCCC3CCSS3)CC3OCC3(OC(C)=O)C2C(OC(=O)c2ccccc2)C2(O)CC(OC(=O)C(O)C(NC(=O)c3ccccc3)c3ccccc3)C(C)=C1C2(C)C (stereo not shown) [Compound 4, (7-O-Paclitaxelcarbonyloxy)methyl 5-(1,2-dithiolan-3-yl)pentanoate]

Percent conversion to paclitaxel ([5]; Buffer + 3-fold excess DTT, 1 h (60 min)): 90%
Percent conversion to paclitaxel ([5]; Buffer, incubation 0 h): 0.3%
Percent conversion to paclitaxel ([5]; Buffer, incubation 1 h): 4.1%
Percent conversion to paclitaxel ([5]; Buffer, incubation 4 h): 4%
Percent conversion to paclitaxel ([5]; Buffer, incubation 48 h): 14.4%
Percent conversion to paclitaxel ([5]; Buffer, incubation 72 h): 50% and 50.4%
IC50 [2]: 34 ± 18 nM
SMILES: CC(=O)O[C@H]1C(=O)[C@]2(C)[C@@H](OC(=O)OCc3ccc(SSc4ccccn4)cc3)C[C@H]3OC[C@@]3(OC(C)=O)[C@H]2[C@H](OC(=O)c2ccccc2)[C@]2(O)C[C@H](OC(=O)[C@H](O)[C@@H](NC(=O)c3ccccc3)c3ccccc3)C(C)=C1C2(C)C [Compound 5]
Conversion to paclitaxel in rabbit whole blood (in words) [3]: completely converted to paclitaxel essentially immediately
release of paclitaxel in the circulation (in words) [4]: rapidly degraded to the paclitaxel parent in the circulation

IC50 [2]: 6.6 ± 1.7 nM
SMILES: CC(=O)OC1C(=O)C2(C)C(O)CC3OCC3(OC(C)=O)C2C(OC(=O)c2ccccc2)C2(O)CC(OC(=O)C(OC(=O)CCC(=O)OCOC(=O)CCCCC3CCSS3)C(NC(=O)c3ccccc3)c3ccccc3)C(C)=C1C2(C)C (stereo not shown) [Compound 6, ((5-(1,2-dithiolan-3-yl)pentanoyl)oxy)methyl paclitaxel-2′-yl succinate]

concentration at 24 h [6]: 5 ng/mL
SMILES: CC(=O)O[C@H]1C(=O)[C@@]2(C)[C@H]([C@H](OC(=O)c3ccccc3)[C@]3(O)C[C@H](OC(=O)[C@H](O)[C@@H](NC(=O)c4ccccc4)c4ccccc4)C(C)=C1C3(C)C)[C@]1(OC(C)=O)CO[C@@H]1C[C@@H]2O [paclitaxel]
IC50 [7]: 15 ± 1 nM
Response: Decrease in Tumor Volume vs Control (B16/F10 melanoma; Paclitaxel dose 2.5 mg/kg): −24%
Response: Decrease in Tumor Volume vs Control (B16/F10 melanoma; Paclitaxel dose 40 mg/kg): −68%
